# Measurements from ChEMBL document CHEMBL1150393, “Evaluation of radiolabeled (hetero)aromatic analogues of N-(2-diethylaminoethyl)-4-iodobenzamide for imaging and targeted radionuclide therapy of melanoma” (J Med Chem, 2008).
# How the values were obtained:
# Format in all cases: ADME, organism-based
# Conditions in all cases: in vivo
# Blood = test: Biodistribution in blood of C57BL/6 mouse bearing mouse B16-F0 cells at 0.74 to 0.92 MBq, iv after 24 hrs
# How it was run: (§1)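 Male C57BL6 mice with s.c. left-flank B16-F0 melanoma (5 × 10⁵ cells in PBS). Two mice per time point frozen in liquid nitrogen after CO₂ sacrifice. Eight 40 µm whole-body cryosections per mouse read by multiwire proportional counter. cpm/mm² converted to kBq/g and expressed as %ID/g.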
# Kidney = test: Biodistribution in kidney of C57BL/6 mouse bearing mouse B16-F0 cells at 0.74 to 0.92 MBq, iv after 72 hrs; how it was run: as §1
# Muscle tissue = test: Biodistribution in muscle of C57BL/6 mouse bearing mouse B16-F0 cells at 0.74 to 0.92 MBq, iv after 24 hrs; how it was run: as §1
# Pancreas = test: Biodistribution in pancreas of C57BL/6 mouse bearing mouse B16-F0 cells at 0.74 to 0.92 MBq, iv after 24 hrs; how it was run: as §1
# [1] = Ratio of drug level in tumor to liver of C57BL/6 mouse bearing mouse B16-F0 cells at 0.74 to 0.92 MBq, iv after 72 hrs
# How it was run: (§2)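 Tumour and organ radioactive concentrations came from whole-body cryosection counting (40 µm slices, eight per mouse, two mice per time) after tail-vein injection of the [¹²⁵I]-labelled compound (0.1 µmol) into male C57BL6 mice bearing s.c. B16-F0 melanoma. Each value is the ratio of the tumour concentration to the organ concentration.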
# [2] = Biodistribution in gall bladder of C57BL/6 mouse bearing mouse B16-F0 cells at 0.74 to 0.92 MBq, iv after 3 hrs; how it was run: as §1
# [3] = Biodistribution in glandula seminalis of C57BL/6 mouse bearing mouse B16-F0 cells at 0.74 to 0.92 MBq, iv after 3 hrs; how it was run: as §1
# [4] = Biodistribution in glandula seminalis of C57BL/6 mouse bearing mouse B16-F0 cells at 0.74 to 0.92 MBq, iv after 1 hr; how it was run: as §1
# [5] = Biodistribution in gall bladder of C57BL/6 mouse bearing mouse B16-F0 cells at 0.74 to 0.92 MBq, iv after 1 hr; how it was run: as §1
# [6] = Biodistribution in glandula seminalis of C57BL/6 mouse bearing mouse B16-F0 cells at 0.74 to 0.92 MBq, iv after 6 hrs; how it was run: as §1
# [7] = Ratio of drug level in tumor to brain of C57BL/6 mouse bearing mouse B16-F0 cells at 0.74 to 0.92 MBq, iv after 72 hrs; how it was run: as §2
# [8] = Biodistribution in intestinal content of C57BL/6 mouse bearing mouse B16-F0 cells at 0.74 to 0.92 MBq, iv after 72 hrs; how it was run: as §1
# Brain [9] = test: Biodistribution in brain of C57BL/6 mouse bearing mouse B16-F0 cells at 0.74 to 0.92 MBq, iv after 24 hrs; how it was run: as §1
# [10] = Ratio of drug level in tumor to brain of C57BL/6 mouse bearing mouse B16-F0 cells at 0.74 to 0.92 MBq, iv after 24 hrs; how it was run: as §2
# Brain [11] = test: Biodistribution in brain of C57BL/6 mouse bearing mouse B16-F0 cells at 0.74 to 0.92 MBq, iv after 72 hrs; how it was run: as §1
# Bone marrow = test: Biodistribution in bone marrow of C57BL/6 mouse bearing mouse B16-F0 cells at 0.74 to 0.92 MBq, iv after 1 hr; how it was run: as §1
compound,measurement,setting,value
CCN(CC)CCNC(=O)c1cc2cc([125I])ccc2[nH]1.Cl,Drug uptake,Blood,0.1 % ID/g
same,Drug uptake,Kidney,0.71 % ID/g
same,Drug uptake,Muscle tissue,0.19 % ID/g
same,Drug uptake,Pancreas,0.09 % ID/g
same,Ratio,[1],1.38
CCN(CC)CCNC(=O)c1ccc2cc([125I])ccc2n1.Cl.Cl,Ratio,[1],7.26
CCN(CC)CCNC(=O)c1ccc2cncc([125I])c2n1.Cl.Cl,Drug uptake,[2],41.51 % ID/g
CCN(CC)CCNC(=O)c1ccc([125I])nc1.Cl.Cl,Drug uptake,[3],3.78 % ID/g
same,Drug uptake,[2],6.78 % ID/g
same,Drug uptake,[4],6.79 % ID/g
same,Drug uptake,[5],8.68 % ID/g
same,Drug uptake,[6],3.55 % ID/g
CCN(CC)CCNC(=O)c1c[nH]c2ccc([125I])cc2c1=O.Cl.Cl,Drug uptake,Blood,0.22 % ID/g
same,Ratio,[7],23.5
same,Drug uptake,[8],0.7 % ID/g
same,Drug uptake,Brain [9],0.04 % ID/g
same,Ratio,[10],68.5
same,Drug uptake,Brain [11],0.1 % ID/g
CCN(CC)CCNC(=O)c1cnc2cc([125I])ccc2n1.Cl.Cl,Drug uptake,Bone marrow,4.58 % ID/g
